Measured values of several laboratories.
Lines come from different studies, so protocols differ.
DDR1: Epithelial discoidin domain-containing receptor 1 (DDR1, Homo sapiens, UniProt Q08345)
ADRB2: Beta-2 adrenergic receptor (ADRB2, Homo sapiens, UniProt P07550)
CNR2: Cannabinoid receptor 2 (CNR2, Homo sapiens, UniProt P34972)
MMP2: 72 kDa type IV collagenase (MMP2, Homo sapiens, UniProt P08253)

Compound | target | test | setting | IC50 [µM]
COc1cccc2sc(N(CCN(C)C)C(=O)c3ccc(Cl)s3)nc12 | Short transient receptor potential channel 6 (Trpc6, Mus musculus, UniProt Q61143) | calcium signal, fluorescence |  | 139
Cc1ccc(NC(=O)c2ccc(C)c(C(F)(F)F)c2)cc1C#Cc1nn(C2CCC(O)CC2)c2ncnc(N)c12 (stereo not shown) | DDR1 | enzyme activity, inhibitor, radiometric |  | 0.015
CC(C)(C)n1nc(-c2ccc3nc(OC4CC4)ccc3c2)c(C(N)=O)c1N | Casein kinase I isoform alpha (CSNK1A1, Homo sapiens, UniProt P48729) | cell-free assay, inhibitor |  | > 10
CCN(CC)CCNC(=O)c1cc(Cl)c(N)cc1OC | ADRB2 | ligand displacement, radioligand | cell membranes | 67.4
Cc1c(C(=O)N[C@H]2CCCC[C@H]2N)nc(-c2ccc(Cl)cc2Cl)n1-c1ccc(OS(=O)(=O)CCC(F)(F)F)cc1 (racemic) | CNR2 | GTPγS binding, antagonist | cell membranes | 0.805
COc1ccc2nc(/N=C3/NC(=O)C(=Cc4ccccc4)S3)sc2c1 | Aldo-keto reductase family 1 member B1 (Akr1b1, Rattus norvegicus, UniProt P07943) | enzyme activity, inhibitor, absorbance | pH 6.2 | > 50
CCCC[C@H](NC(=O)[C@H](C)c1c(C)[nH]c2ccc(O)cc12)c1ncc(-c2cc3ccccc3nc2OC)[nH]1 | Histone deacetylase 7 (HDAC7, Homo sapiens, UniProt Q8WUI4) | enzyme activity, inhibitor |  | > 45
COc1cc(N)c(Cl)cc1C(=O)CCC1CCN(CCNS(C)(=O)=O)CC1 | ADRB2 | ligand displacement, radioligand | cell membranes | 62.6
Cn1nc(C(=O)NCc2ccc(C(=O)O)cc2)cc1-c1ccc2[nH]c(-c3cncnc3)cc2c1 | MMP2 | enzyme activity, inhibitor |  | > 20
Cc1c(C(=O)N[C@@H]2CCCC[C@@H]2O)nc(-c2ccc(Cl)cc2Cl)n1-c1ccc(OS(=O)(=O)CCC(F)(F)F)cc1 (single isomer, unassigned) | CNR2 | GTPγS binding, antagonist | cell membranes | 0.44
O=S(=O)(Nc1ccc2cccc(O)c2n1)c1ccc(-c2ccccc2)cc1 | MMP2 | enzyme activity, inhibitor, fluorescence |  | 48
NC(=O)c1ccc[n+]([C@@H]2O[C@H](COP(=O)([O-])OP(=O)(O)OC[C@H]3O[C@@H](n4cnc5c(N)ncnc54)[C@H](O)[C@@H]3O)[C@@H](O)[C@H]2O)c1 | Protein mono-ADP-ribosyltransferase PARP6 (PARP6, Homo sapiens, UniProt Q2NL67) | enzyme activity, inhibitor |  | 87
CC[C@H](C)[C@H](NC(C)=O)C(=O)N[C@@H](CCC(=O)O)C(=O)N[C@H](C(=O)N[C@H](C=O)CC(=O)O)[C@@H](C)O | Caspase-2 (Homo sapiens, UniProt P42575) | enzyme activity, inhibitor |  | 0.109
CNC(=O)c1cc2c(Oc3ccc(NC(=O)C4(C(=O)Nc5ccc(F)cc5)CC4)cc3)ccnc2cc1OC | DDR1 | enzyme activity, inhibitor, radiometric |  | 0.013
O=C(c1ccc(-c2cccc(C(F)(F)F)c2)o1)N1CCN2CCC1CC2 | Neuronal acetylcholine receptor subunit alpha-7 (CHRNA7, Homo sapiens, UniProt P36544) | ion current, two-electrode voltage clamp | oocytes | 1.2
CC/C(=C(\c1ccc(O)cc1)c1ccc(OCCN(C)C)cc1)c1ccccc1 | Histone-lysine N-methyltransferase SETD7 (SETD7, Homo sapiens, UniProt Q8WTS6) | enzyme activity, inhibitor |  | > 333
Cc1noc(-c2cc3cc(-c4nc(C(=O)NCc5ccccn5)[nH]c4C)ccc3[nH]2)n1 | MMP2 | enzyme activity, inhibitor |  | > 20
CCC1(c2ccc(C)cc2)C(=O)N(C(=O)OC(C)C)N1C(=O)OC(C)C (stereo not shown) | Monoacylglycerol lipase ABHD6 (Abhd6, Mus musculus, UniProt Q8R2Y0) | enzyme activity, inhibitor |  | 3
COc1cc(O)c(CC=C(C)C)c(O)c1C(=O)/C=C/c1ccc(O)cc1 | Cytochrome P450 1B1 (CYP1B1, Homo sapiens, UniProt Q16678) | enzyme activity, inhibitor, fluorescence | 15 min, pH 7.4 | 0.34
